Experimental data from different studies.
Lines come from different studies, so protocols differ.
Target: Serine/threonine-protein kinase Sgk3 (SGK3, Homo sapiens, UniProt Q96BR1)
One construct used (Q96BR1 1-496): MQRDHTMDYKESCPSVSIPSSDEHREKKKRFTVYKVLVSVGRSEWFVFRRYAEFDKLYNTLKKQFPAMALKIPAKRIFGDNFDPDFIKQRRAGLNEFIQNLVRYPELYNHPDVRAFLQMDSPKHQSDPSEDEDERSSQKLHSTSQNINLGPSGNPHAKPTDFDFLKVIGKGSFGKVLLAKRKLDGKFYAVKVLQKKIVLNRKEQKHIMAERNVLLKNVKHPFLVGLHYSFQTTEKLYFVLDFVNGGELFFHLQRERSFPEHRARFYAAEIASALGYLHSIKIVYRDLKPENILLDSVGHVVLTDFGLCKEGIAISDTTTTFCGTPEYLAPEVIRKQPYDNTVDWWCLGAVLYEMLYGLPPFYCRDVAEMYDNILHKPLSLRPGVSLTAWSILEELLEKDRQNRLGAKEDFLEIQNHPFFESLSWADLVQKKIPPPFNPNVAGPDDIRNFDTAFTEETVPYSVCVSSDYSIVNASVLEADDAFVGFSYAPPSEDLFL

With `CN(C)c1nccc(-c2cnn3ncccc23)n1` the remaining binding was 100% (binding; 1 µM).
`O=C(c1ccc(Nc2ncc(Cl)c(-c3ccc(Cl)s3)n2)cc1)N1CCC(N2CCCC2)CC1` gave a remaining binding of 4.7% (binding; competition with immobilised ligand; 1 µM).
For `CN(C)c1nccc(-c2cnc3ncccn23)n1`, the remaining binding was 79% (binding; 1 µM).
For `O=C(Nc1cnc(Oc2ccc(F)cc2)nc1)N1CCc2ncccc2[C@@H]1c1ccc(F)cc1`, the remaining binding was 100% (cell-free assay; competition with immobilised ligand; 1 µM).
With `F[C@@H]1CCN(c2nccc(-c3cnn4ncccc34)n2)C1` the remaining binding was 89% (binding; 1 µM).
The remaining binding of `O=C(NCc1ncc(C(F)(F)F)cc1Cl)c1ccc2c(c1)C1(CCS(=O)(=O)CC1)[C@H](C1CC1)N2S(=O)(=O)c1ccc(F)cc1` is reported as 99% (cell-free assay; competition with immobilised ligand; 1 µM).
For `c1cncc(-c2cccc(Nc3nccc(NC4CCCCC4)n3)c2)c1`, the remaining binding was 58% (binding; competition with immobilised ligand; 10 µM).
`COc1cnc(Nc2cccc(S(N)(=O)=O)c2)nc1N1CCN(c2ccccc2)C(=O)C1` has a remaining binding of 100% (binding; competition with immobilised ligand; 1 µM).
For `O=C(NCC1CCOCC1)c1n[nH]cc1NC(=O)c1c(F)cccc1F`, the remaining binding was 78% (binding; competition with immobilised ligand; 1 µM).
The remaining binding of `CS(=O)(=O)c1cc(C2(NC(=O)c3cncc4c3cnn4-c3ccc(F)cc3)CC2)ccn1` is reported as 100% (cell-free assay; competition with immobilised ligand; 1 µM).
`N[C@H]1CCN(c2nccc(-c3cnn4ncccc34)n2)C1` gave a remaining binding of 100% (binding; 1 µM).
`Cc1cnc(Nc2ccc(C(=O)N3CCC(N4CCCC4)CC3)cc2)nc1-c1cc2ccccc2s1` gave a remaining binding of 7.3% (binding; competition with immobilised ligand; 1 µM).
`C=CC(=O)N1CCC(C(=O)NCC(=O)N2CCN(c3nc(-c4cnc(N)nc4C(F)F)nc(N4CCOCC4)n3)CC2)CC1` gave a remaining binding of 100% (binding; competition with immobilised ligand; 1 µM).
With `CCN1CCN(Cc2ccc(C(=O)Nc3ccc(C)c(Oc4ccc5c(c4)CC(=O)N5)c3)cc2C(F)(F)F)CC1` the remaining binding was 100% (binding; competition with immobilised ligand; 1 µM).
The remaining binding of `C[C@@H]1CCN(c2nccc(-c3cnn4ncccc34)n2)C1` is reported as 87% (binding; 1 µM).
For `C[C@@]1(Cc2ccc(C#N)cc2)C(=O)N(c2cc(Cl)cc(Cl)c2)c2ncc(C(=O)NC3(c4nc(C5CCC5)no4)CC3)n21`, the remaining binding was 100% (cell-free assay; competition with immobilised ligand; 1 µM).
For `O=C(NCCCN1CCOCC1)c1ccc(Nc2ncc(Cl)c(-c3ccc(Cl)s3)n2)cc1`, the remaining binding was 45% (binding; competition with immobilised ligand; 1 µM).
For `O=C(NCCCC1CCCCC1)c1ccc(CNC(=O)c2cnn(-c3ccccc3)c2C(F)(F)F)cc1`, the remaining binding was 92% (cell-free assay; competition with immobilised ligand; 0.1 µM).
The remaining binding of `c1cnn2ncc(-c3ccnc(N4CCC45COC5)n3)c2c1` is reported as 71% (binding; 1 µM).
The remaining binding of `CCC(=N\O)/C(C)=C/c1ccc(F)cc1` is reported as 81% (cell-free assay; competition with immobilised ligand; 1 µM).
`CNC(=O)[C@@H]1CC[C@@H](n2c(-c3ccc4cnccc4c3)nc3ccc(C(=O)NCc4cccc(C(N)=O)c4)cc32)C1` has a remaining binding of 82% (binding; competition with immobilised ligand; 1 µM).
